# PPC-1+TRAIL kill: kills PPC-1 cancer cells in the presence of TRAIL. cell killing (% activity), % at 4 µM or 5 µM. PPC-1 cells + TRAIL, ATPLite viability luminescence. actives 0.41% (n = 220,000);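 active means cell killing above 50% in the first pass at 4 µM, then a duplicate retest at 5 µM averaging 50% or more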;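 further: plate controls were cells with TRAIL plus DMSO for no effect and medium-only wells lacking cells for full effect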
# APP 5'UTR act: activates APP 5'UTR luciferase reporter; SH-SY5Y APP 5'UTR luciferase reporter, luminescence; zero percent = DMSO vehicle wells; activation, % at 2 µM; actives 1% (n = 190,000); AID 1276;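 active means activation above a set limit, based on mean plus 3 SD of controls, cut at about 140% in these data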
# NF-kB expr up: raises NF-kB expression in human neuronal cells; NF-kB reporter expression; hits give high values; actives 1.6% (n = 190,000); AID 1239; fold change at 12.5 µM; in the data active means fold change above about 3.3
# TRAIL sens C8: caspase-8 TRAIL sensitization. NB7+C8 cells + TRAIL, ATPlite viability luminescence. inhibition (viability loss, TRAIL sensitization), % at 10 µM. actives 1% (n = 360,000). AID 624354;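 active means compounds causing at least 50% loss of cell viability in the single-dose screen, relative to plate controls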
# FLuc stim CS: firefly luciferase counter-screen for stimulation assays; P08659; ATPlite luciferase biochemical, luminescence, 10 min; 0 = ATP-free wells, 1 = DMSO control; activation factor at 10 µM; 200,000 tested, under 10 active;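 active means luciferase activation factor, scaled between plate controls, of at least 2 with compound at 10 µM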
# Target sequence (P08659 whole entry, looked up): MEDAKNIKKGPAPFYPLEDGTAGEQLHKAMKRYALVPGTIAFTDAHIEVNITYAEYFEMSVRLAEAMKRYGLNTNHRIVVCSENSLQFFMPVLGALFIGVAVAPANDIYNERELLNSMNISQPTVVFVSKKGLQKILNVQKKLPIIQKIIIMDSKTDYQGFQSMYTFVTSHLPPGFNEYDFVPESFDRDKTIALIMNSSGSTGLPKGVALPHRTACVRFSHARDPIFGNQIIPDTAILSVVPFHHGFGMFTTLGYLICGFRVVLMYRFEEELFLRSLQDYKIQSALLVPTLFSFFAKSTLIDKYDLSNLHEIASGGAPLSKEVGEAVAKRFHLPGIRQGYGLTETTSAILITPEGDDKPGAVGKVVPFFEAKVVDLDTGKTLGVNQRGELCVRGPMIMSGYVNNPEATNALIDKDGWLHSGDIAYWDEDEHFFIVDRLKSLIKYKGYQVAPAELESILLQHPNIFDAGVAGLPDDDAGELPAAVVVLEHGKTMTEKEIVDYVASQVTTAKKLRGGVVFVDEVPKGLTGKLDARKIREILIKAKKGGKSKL
#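 System: luciferase plus luciferin reagent, cell-free; medium: PBS as buffer for the ATP substrate; dosing: test compounds dosed from 2 mM stocks in 100% DMSO; timing: 10 min post-reagent at room temperature; measured by: luminescence measurement of luciferase light output; evaluation: luciferase activation, seen as luminescence increase over controls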
# FLuc inh counter: counter-screen for luciferase assay inhibitors: firefly luciferase inhibition. P08659. ATPLite firefly luciferase biochemical luminescence, 10 min. inhibition, % at 10 µM. actives 1.5% (n = 200,000);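 active means inhibition above about 50% when tested at 10 µM, limit read from the data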
# PPC1 cytotox: kills PPC-1 cells; PPC-1 viability, ATPlite luminescence, overnight; shares compounds with PPC-1+TRAIL kill; actives 50% (n = 1,200); cytotoxicity, % at 5 µM;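 active means reconfirmed compounds whose average cytotoxicity reaches 50% or more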;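 further: 0% = DMSO-treated cells and 100% = wells holding medium but no cells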
# Numbers without * were called inactive; x = not tested or not shown. Compounds with a hit are over-represented: about 2.2% of the library has one in this group of screens.
SMILES,PPC-1+TRAIL kill,APP 5'UTR act,NF-kB expr up,TRAIL sens C8,FLuc stim CS,FLuc inh counter,PPC1 cytotox
CC1(C)CC(=O)C=C(NCCN2CCN(C(=O)Cc3ccc(Cl)cc3)CC2)C1,-1.7,3.2,1,-6.9,1.1,-10.7,x
CN1C(=O)C(C2c3ccccc3C(=O)N2Cc2ccccc2)C(=O)N(C)C1=O (configuration not stated),-2.9,3.2,0.98,-4.7,1,2.9,-4.3
CCOC(=O)C(=CNc1ccc(C(O)(C(=O)OCC)C(F)(F)F)cc1C)C(=O)OCC (configuration not stated),9.5,3.5,0.48,72.7*,1.1,-7.9,x
CN(C)Cc1ccccc1OC(=O)N(C)C,16.2,11.4,1.08,-11.1,1,-2.0,x
CN1CCN(c2nc(N)cc(=O)[nH]2)CC1,-12.3,x,x,-17.2,x,x,x
Cc1ccc(C(O)(C(=O)OC(C)C)C(O)c2ccc(F)cc2)cc1 (configuration not stated),x,x,x,11.5,x,x,x
CC(C)N1CCN(Cc2cc3c(cc2Cl)OCO3)CC1CCO (configuration not stated),-62.9,x,x,-2.9,x,x,x
Cc1cc([N+](=O)[O-])c2ccccc2[n+]1[O-],93.5*,x,x,32.5,x,x,90.8*
CC(C)N1CCN(Cc2ccc3c(c2)OCCO3)CC1CCO (configuration not stated),-9.1,-5.6,1.11,-6.0,1.1,-5.3,-6.0
Nc1nonc1OCCCCOc1nonc1N,-3.0,-4.7,1.06,7.3,1,-4.8,x
Cc1ccc2nc(N3CCN(C)CC3)[nH]c2c1,6.4,15.4,1.85,-2.9,1,4.5,14.1
C=C(C=O)C[C@@H]1C[C@H](O)C2OC3C[C@]4(C)OC5/C=C\CC6OC7C(CC=CCC6OC5CCCC4OC3CC2O1)OC1CC2OC3CC(=O)OC3C[C@@H](C)C[C@@]2(C)OC1C[C@@H]7C (some centres not stated),77.9*,x,x,x,x,x,77.4*
CC(C)c1oc(=O)cc2c1[C@@H](O)[C@H]1OC(=O)[C@@]3(C)C[C@@H](O)[C@@H](O)[C@@]2(C)C13 (some centres not stated),30.2,16.9,6.99*,21.3,1,-4.3,x
c1ccc(CCNCc2cccs2)cc1,x,x,x,-20.8,x,x,x
Nc1ccc2c(c1)oc1ccccc12,9.9,26.6,1.26,-4.5,1,-4.3,x
COC(=O)C1=C(c2cccc(C#N)c2)C[C@@H]2CC[C@H]1N2C(=O)NC(C)C,x,x,x,-6.5,x,x,x
CC1CCC(C(C)C)C(OC(=O)Cn2c(COc3ccccc3)[n+](C)c3ccccc32)C1 (configuration not stated),8.8,x,x,52.7*,x,x,x
C[C@]12CC[C@H]3C(CCC4(O)CC(O)CC[C@]34C=O)C1=CC[C@H]2c1ccc(=O)oc1 (some centres not stated),x,x,x,53.8*,x,x,x
O=c1c2ccccc2[se]n1-c1ccccc1,21.4,-18.9,1.36,-9.1,0,96.2*,x
CN1CCN(c2ccc([N+](=O)[O-])c3no[n+]([O-])c23)CC1,78.0*,x,x,94.6*,x,x,80.2*
CC(C)c1oc(=O)cc2c1[C@@H](O)[C@H]1OC(=O)[C@@]3(C)CC[C@@H](O)[C@@]2(C)C13 (some centres not stated),28.1,22.4,3.31*,19.5,1,-2.5,x
CCCCCCCCCOc1ccc2[nH]cc(CCN)c2c1,61.0*,x,x,x,1,-0.6,x
CC1(O)CCC2C3CCC4=CC(=O)CCC4(C)C34OC4CC21C (configuration not stated),x,x,x,13.0,x,x,x
CC(=NCC1CCCO1)c1c(O)n(-c2ccccc2C)c(=O)[nH]c1=O (configuration not stated),-11.2,x,x,-11.0,x,x,x
CC(=O)O[C@H]1[C@H]2O[C@]23[C@@H]2CC[C@]4(O)C[C@@H](O)CC[C@]4(C)C2CC[C@]3(C)[C@H]1c1ccc(=O)oc1 (some centres not stated),x,x,x,64.2*,x,x,x
SMILES,PPC-1+TRAIL kill,APP 5'UTR act,NF-kB expr up,TRAIL sens C8,FLuc stim CS,FLuc inh counter,PPC1 cytotox
NNC(N)=O,x,x,x,0.3,x,x,x
CCOP(=O)(OCC)C(O)c1ccc2c(c1)OCO2 (configuration not stated),13.5,x,x,-4.2,x,x,x
Cc1cccc(CN(C)C)c1OC(=O)N(C)C,1.2,-2.7,1.32,-3.6,1,0.0,7.8
COC(=O)C1CN(C#N)N(c2ccc(Cl)cc2)C12c1ccccc1-c1ccccc12 (configuration not stated),17.3,-94.4,0.22,91.3*,1,0.2,x
CCOc1ccc(C2CC(c3c(O)n(C)c(=O)n(C)c3=O)=NN2)cc1 (configuration not stated),69.0*,x,x,73.9*,x,x,71.2*
COC(=O)C1=C(c2ccccc2)C[C@@H]2CC[C@H]1N2C(=O)N1CCC(C)CC1,x,x,x,0.6,x,x,x
O=C1C(=O)c2ccccc2-c2ccccc21,67.8*,-58.1,0.1,95.2*,1,-0.9,63.1*
CC(=O)OC1CC[C@@]2(C)C(=CC(=O)C3C4CCC(OC(C)=O)[C@@]4(C)CCC32)C1 (some centres not stated),x,x,x,9.3,x,x,x
Cc1ccc2nc3c(cc2c1)CC1(C(=O)N(C)C(=O)N(C)C1=O)C1CCCCN31 (configuration not stated),37.6,25.6,0.99,28.0,0.5,52.8*,x
O=C(CNC1CCCC1)Nc1ccc(N2CCCCCC2)cc1,28.4,6.2,1.1,0.0,1,-4.5,x
COc1ccc(CC2C(=O)NC(C)C(=O)N(C)C3C(=O)N(C)C(Cc4ccc(O)c(c4)Oc4ccc(cc4)C3O)C(=O)NC(C)C(=O)NC(C)C(=O)N2C)cc1 (configuration not stated),x,x,x,65.8*,x,x,x
CCOC(=O)C(O)(c1ccc(NC(=O)c2ccc(Cl)c(Cl)c2)cc1)C(F)(F)F (configuration not stated),-12.5,x,x,-9.4,x,x,x
CC12CC[C@H]3[C@@H](CCC4(O)C[C@H](O)CCC34/C=N/NC(=O)Cc3ccccc3)C1(O)CCC2C1=CC(=O)OC1 (some centres not stated),-1.9,-2.5,x,9.2,x,x,x
CN1C(=O)C(C2c3ccccc3C(=O)N2Cc2ccc([N+](=O)[O-])cc2)C(=O)N(C)C1=O (configuration not stated),21.0,9.6,1.21,-14.4,1.1,-9.2,x
COc1cccc(-c2sc3ccccc3c2-c2ccc(OCCN3CCOCC3)cc2)c1,x,x,x,19.4,x,x,x
CNc1ccc2oc(C[C@H]3O[C@@]4(CC[C@H]3C)O[C@H]([C@H](C)C(=O)c3ccc[nH]3)[C@H](C)C[C@H]4C)nc2c1C(=O)O,43.5,x,x,82.6*,x,x,49.1
Cc1nc2c(=O)n(C)c(=O)nc-2n(C)n1,65.7*,-5.6,1.71,96.3*,0.9,5.0,62.3*
CC[C@H](C)[C@@H]1NC(=O)CNC(=O)c2csc(n2)[C@H](C(C)(C)O)OC(=O)C(C)(C)[C@H](CCCC(C)(Cl)Cl)OC(=O)c2csc1n2,x,x,x,49.7*,x,x,x
